Measurements from different studies.
Compare with care: the assays were run in different laboratories.
Effect on: cell growth or viability

SMILES	cell line	test	setting	measurement	result
Cc1cccc2[nH]cc(CNCC3(N4CCCC4)COC3)c12	U-87 MG	–	30 µM, 48 h	viability	52.5%
Cc1c(Cc2cccc(N(C)S(=O)(=O)CCCNCCCC(=O)N3CCN(c4ccc(Nc5c(C(N)=O)cnc6ccc(-c7cnc8ccccc8c7)cc56)cc4C(F)(F)F)CC3)c2)c(=O)oc2cc(OC(=O)N(C)C)ccc12	HCT-116	CCK-8	–	GI50	5470 nM
CC[C@@]1(OC(=O)[C@@H]2CCCN2)C(=O)OCc2c1cc1n(c2=O)Cc2cc3cc4c(cc3nc2-1)OCO4	HCT-116	MTT	–	IC50	125 nM
Cc1ccc2c(CNCC3(N4CCCC4)COC3)c[nH]c2c1	U-87 MG	–	30 µM, 48 h	viability	27.6%
Cc1cc(N(CCO)CCO)ccc1C=O	SN12K1	–	–	IC50	> 10 µg/mL
CC[C@@]1(OC(=O)CN)C(=O)OCc2c1cc1n(c2=O)Cc2cc3cc4c(cc3nc2-1)OCO4	HCT-116	MTT	–	IC50	25 nM
COc1cc2c(c3c1C(=O)C[C@@H](c1ccccc1)O3)[C@H]1[C@@H](O2)OC(C)(C)[C@@H]1OC(C)=O	Raji	MTS	48 h	IC50	> 10000 nM
CC[C@@]1(OC(=O)[C@@H](N)Cc2ccccc2)C(=O)OCc2c1cc1n(c2=O)Cc2cc3cc4c(cc3nc2-1)OCO4	HCT-116	MTT	–	IC50	38 nM
N.N.[Cl][Pt][Cl]	HCT-116	–	24 h	IC50	35600 nM
Cc1cc(N(CCO)CCO)ccc1C(=O)O	SN12K1	–	–	IC50	> 10 µg/mL
COc1c2ccoc2cc2oc(=O)ccc12	HCT-116	WST-1	48 h	IC50	29000 nM
CC1=C(O)C(=O)C=C2C1=CC=C1[C@@]2(C)CC[C@@]2(C)[C@@H]3C[C@](C)(C(=O)O)CC[C@]3(C)CC[C@]12C	AGS	MTT	48 h	IC50	390 nM
CC[C@@]1(OC(=O)C(C)c2cccc(C(=O)c3ccccc3)c2)C(=O)OCc2c1cc1n(c2=O)Cc2cc3cc4c(cc3nc2-1)OCO4 (stereo partly shown)	HCT-116	MTT	–	IC50	302 nM
